16 compounds from PubChem BioAssay can be followed below.

Assay [1] can be described thus: Her2 expression decrease, cell viability multiplex – SKBR3 breast tumor cells, AlphaScreen, ATP viability, primary screen (AID 461;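 active = Her2 level under about 52% in both replicate screens, with viability over 70% of control, limit read from the data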;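 for Her2 level: lower value means less Her2 protein in the cells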;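 for viability: percent of carrier control wells set as 100% viability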). Particulars: SKBR3 Her2 protein level, 18-24 h, measured here: SKBR3 viability, ATP luminescence, at 10 µM. For orientation: In Alpha technology, singlet oxygen from a donor bead excites a nearby acceptor bead.
Assay [2] deals with Receptor tyrosine-protein kinase erbB-2 (Homo sapiens) (UniProt P04626). The assay is described as above. Conditions: 18-24 h, at 10 µM, stronger effect = lower value.
Assay [3] is described as follows: reduced viability of SK-BR-3 breast cancer cells – cell-based, 24 h, human, pilot screen (AID 572).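 Note: compound exposure lasted between 18 and 24 h rather than exactly 24 h; 100% = carrier-treated control wells.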 Particulars: SK-BR-3 viability, CellTiter-Glo luminescence, at 10 µM, stronger effect = lower value. A general note: Cellular ATP, detected with luciferase, serves as a proxy for viable cell number.
Assay [4] in a line: HUVEC growth inhibition – cell-based, human, primary screen (AID 575;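 active = viability at or below 30% in both replicate assays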;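 note: 100% = median of untreated cell wells with 0.1% DMSO on each plate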). Conditions: HUVEC proliferation, CellTiter-Glo luminescence, 72 h; at 10 µM; stronger effect = lower value. In outline: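 system = HUVEC primary cells | amount = 1250 cells/well | buffer or medium = supplemented EBM, 2% fetal bovine serum | dosing = single-point 10 µM, DMSO 0.1% final | times = 72 h compound incubation | detection = CTG luminescence | read-out = % viability relative to median vehicle-well signal on each plate | control set = vehicle and MePR control wells | format = collagen-coated 384-well format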

Assay [5] in a line: H69AR cell proliferation blockers – human, duplicate replicates, primary screen (AID 580;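 active = viability at or under a set limit in both replicates, limit being median viability minus 3 SD, cut at about 48% in these data, passing the limit was not always enough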;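 note: 100% = mean luminescence of untreated wells and 0% = no signal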). Particulars: H69AR lung tumor cells viability, ATP luminescence, 72 h; at 10 µM; stronger effect = lower value.
Assay [6] in a line: MRP1 drug-resistance reversers in H69AR cells – cell-based, doxorubicin co-treatment, pilot screen (AID 601;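 active = viability loss from added drug above about 55%, and viability with drug at most 40%, in both replicates, limit read from the data, passing the limit was not always enough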). Particulars: CellTiter-Glo, 72 h, at 10 µM; for differential viability (reversal): stronger effect = higher value.
The nature of assay [7]: yeast transport mutant growth inhibition pilot in 384-well plates, post-Golgi transport modulator project (AID 636; in the data active = inhibition above about 31%). Particulars: absorbance 615 nm, about 18 h, stronger effect = higher value.
Assay [8] in a line: growth suppression of yeast trafficking mutant, preliminary HTS, modulators of trafficking downstream of Golgi apparatus project, 1536-format plate, OD 615 nm (AID 637; in the data active = inhibition above about 30%). Conditions: yeast transport mutant growth, absorbance 615 nm, 18 h; stronger effect = higher value.
Where [9] appears, read: H69AR cells + 2 uM doxorubicin, measured here: viability with 2 uM doxorubicin, stronger effect = lower value.
The mark [10] stands for this setting: H69AR cells, compound alone cytotoxicity.

The source made the active and inactive calls.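 Rule for the calls, unless noted: active = viability at or below 10% of carrier control in both of two separate runs; inconclusive = viability at or below 10% in only one of the two runs; inactive = the rest.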

Receptor tyrosine-protein kinase erbB-2 (Homo sapiens), sequence (P04626 whole entry, looked up): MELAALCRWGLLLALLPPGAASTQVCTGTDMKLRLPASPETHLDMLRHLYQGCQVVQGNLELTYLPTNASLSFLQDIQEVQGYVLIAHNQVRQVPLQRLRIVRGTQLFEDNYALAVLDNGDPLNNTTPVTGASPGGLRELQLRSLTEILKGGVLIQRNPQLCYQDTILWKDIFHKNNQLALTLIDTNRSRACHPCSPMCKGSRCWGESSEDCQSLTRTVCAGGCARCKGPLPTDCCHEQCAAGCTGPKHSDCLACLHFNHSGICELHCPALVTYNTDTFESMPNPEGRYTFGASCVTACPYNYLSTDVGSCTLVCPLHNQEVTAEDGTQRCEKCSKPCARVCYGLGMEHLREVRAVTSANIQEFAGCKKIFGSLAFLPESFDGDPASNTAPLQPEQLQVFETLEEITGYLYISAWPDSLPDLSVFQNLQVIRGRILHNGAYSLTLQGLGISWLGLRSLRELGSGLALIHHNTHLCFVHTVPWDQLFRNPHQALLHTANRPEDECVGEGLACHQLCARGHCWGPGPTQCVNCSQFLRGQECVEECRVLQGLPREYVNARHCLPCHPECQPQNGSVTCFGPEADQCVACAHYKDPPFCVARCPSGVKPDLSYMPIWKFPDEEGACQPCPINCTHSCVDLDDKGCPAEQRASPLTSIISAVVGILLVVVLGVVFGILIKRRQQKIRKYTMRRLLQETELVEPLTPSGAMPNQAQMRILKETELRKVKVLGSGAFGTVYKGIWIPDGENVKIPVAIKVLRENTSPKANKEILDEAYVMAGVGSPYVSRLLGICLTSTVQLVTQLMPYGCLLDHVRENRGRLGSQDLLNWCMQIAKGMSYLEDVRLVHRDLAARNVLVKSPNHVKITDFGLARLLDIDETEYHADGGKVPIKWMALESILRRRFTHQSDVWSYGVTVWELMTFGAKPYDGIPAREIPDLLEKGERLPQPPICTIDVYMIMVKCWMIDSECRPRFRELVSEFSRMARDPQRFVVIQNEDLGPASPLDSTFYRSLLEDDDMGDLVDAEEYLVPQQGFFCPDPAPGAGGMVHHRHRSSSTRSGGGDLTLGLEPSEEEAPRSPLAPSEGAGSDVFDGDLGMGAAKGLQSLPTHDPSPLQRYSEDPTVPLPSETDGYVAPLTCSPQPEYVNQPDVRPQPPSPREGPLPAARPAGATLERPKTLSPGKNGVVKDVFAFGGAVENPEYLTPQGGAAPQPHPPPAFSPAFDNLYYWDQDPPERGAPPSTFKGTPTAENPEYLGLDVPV

`CCOc1ccccc1N(C(=O)Cn1nnnc1-c1ccc(C)o1)C(CC)C(=O)NC(C)(C)C` (stereo not given): the viability – broadly, a read-out of living cells in per cent, often relative to untreated cells – in assay [1] was 88.5%; in assay [3], 88.5% (inactive); in assay [4], 120% (inactive); in assay [5], 88.5% (inactive); in assay [6] (setting [9]), 103%; in assay [6] (setting [10]), 88.5%. Besides, the Her2 level in assay [2] is 105% (inactive). Also, the differential viability (reversal) in assay [6] (H69AR cells + 2 uM doxorubicin) is -14.7% (inactive). The results for the inhibition in assay [7] and in assay [8] were 1.51% (inactive) and 4.6% (inactive), respectively.
`CCOC(=O)CN1CC23C=CC(O2)C(C(=O)Nc2ccc(OC)cc2OC)C3C1=O` (stereo not given): the viability is 99% in assay [1]; 99% (inactive) in assay [3]; 93.7% (inactive) in assay [4]; 98.9% (inactive) in assay [5]; 93.9% in assay [6] (setting [9]); 98.9% in assay [6] (setting [10]). Besides, the Her2 level in assay [2] is 99% (inactive). In assay [6] (H69AR cells + 2 uM doxorubicin), the differential viability (reversal) was 5.06% (inactive). In addition, the inhibition (as a rule, the change of the read-out against control, counted positive when it falls) in assay [7] was -0.77% (inactive); in assay [8] it was 1.83% (inactive).
Take `CCn1c(SCC(=O)c2ccc(OC)cc2)nnc1C(C)NC(=O)c1ccc(OC)cc1` (stereo not given): the viability in assay [1] was 93%; in assay [3] it was 93% (inactive); in assay [4] it was 85.7% (inactive); in assay [5] it was 88.2% (inactive); in assay [6] (setting [9]) it was 91.9%; in assay [6] (setting [10]), 88.2%. Further, the Her2 level in assay [2] is 106% (inactive). The differential viability (reversal) in assay [6] (H69AR cells + 2 uM doxorubicin) is -3.72% (inactive). Moreover, the inhibition was -1.2% (inactive) in assay [7] and -8.41% (inactive) in assay [8].
Turning to `c1cnn(-c2cc(N3CCOCC3)ncn2)c1`, the viability was 70% in assay [1]; 70% (inactive) in assay [3]; 90.2% (inactive) in assay [4]; 93% (inactive) in assay [5]; 85.5% in assay [6] (setting [9]); 93% in assay [6] (setting [10]). Moreover, the Her2 level in assay [2] is 117% (inactive). For the same compound, the differential viability (reversal) in assay [6] (H69AR cells + 2 uM doxorubicin) was 7.52% (inactive). Also, the inhibition in assay [7] is 4.47% (inactive); in assay [8] it was 21.6% (inactive).
As for `Cc1cc(NC(=O)CCOc2ccccc2)no1`, the viability in assay [1] was 85.5%; in assay [3], 85.5% (inactive); in assay [4] it was 87% (inactive); in assay [5] it was 88.6% (inactive); in assay [6] (setting [9]), 85.7%; in assay [6] (setting [10]) it was 88.6%. Further, the Her2 level in assay [2] was 96.5% (inactive). For the same compound, in assay [6] (H69AR cells + 2 uM doxorubicin), the differential viability (reversal) was 2.89% (inactive). For the same compound, the figures for the inhibition in assay [7] and in assay [8] were -2.34% (inactive) and 1% (inactive), respectively.
Take `O=C(NCc1ccco1)C1CCN(C(=O)c2cc3sccc3n2Cc2ccc(F)cc2)CC1`: the viability is 94.5% in assay [1]; 94.5% (inactive) in assay [3]; 56.1% (inactive) in assay [4]; 67.1% (inactive) in assay [5]; 73.7% in assay [6] (setting [9]); 67.1% in assay [6] (setting [10]). Further, the Her2 level in assay [2] was 62.5% (inactive). In addition, in assay [6] (H69AR cells + 2 uM doxorubicin), the differential viability (reversal) is -6.56% (inactive). The figures for the inhibition in assay [7] and in assay [8] were -5.87% (inactive) and 5.74% (inactive), respectively.
`CC(C)CNC(=O)c1ccccc1NC(=O)c1ccc(CN2CCOCC2)cc1`: the viability in assay [1] is 92.5%; in assay [3], 92.5% (inactive); in assay [4] it was 106% (inactive); in assay [5] it was 99.6% (inactive); in assay [6] (setting [9]), 87.7%; in assay [6] (setting [10]), 99.6%. Also, the Her2 level in assay [2] is 96% (inactive). The differential viability (reversal) in assay [6] (H69AR cells + 2 uM doxorubicin) is 11.9% (inactive). Also, the results for the inhibition in assay [7] and in assay [8] were -5.68% (inactive) and 1.8% (inactive), respectively.
Turning to `CCOC(=O)N1CCN(C(=O)COc2ccc(Br)cc2Cl)CC1`, the viability is 96% in assay [1]; 96% (inactive) in assay [3]; 117% (inactive) in assay [4]; 93.7% (inactive) in assay [5]; 91.2% in assay [6] (setting [9]); 93.7% in assay [6] (setting [10]). In assay [2], the Her2 level is 112% (inactive). Besides, the differential viability (reversal) in assay [6] (H69AR cells + 2 uM doxorubicin) was 2.46% (inactive). The inhibition is -1.17% (inactive) in assay [7] and -5.33% (inactive) in assay [8].
Consider `COC(=O)c1cnc2c(C(F)(F)F)cccc2c1OC`, for which the viability in assay [1] is 104%; in assay [3], 104% (inactive); in assay [4], 97.6% (inactive); in assay [5], 98.4% (inactive); in assay [6] (setting [9]), 86.8%; in assay [6] (setting [10]), 98.4%. Moreover, the Her2 level in assay [2] is 106% (inactive). The differential viability (reversal) in assay [6] (H69AR cells + 2 uM doxorubicin) is 11.6% (inactive). The inhibition is -5.33% (inactive) in assay [7] and -1.31% (inactive) in assay [8].
With `CCCn1c(NC(=O)C2COc3ccccc3O2)nc2ccccc21` (stereo not given), the viability was 99.5% in assay [1]; 99.5% (inactive) in assay [3]; 66.1% (inactive) in assay [4]; 67.8% (inactive) in assay [5]; 81.6% in assay [6] (setting [9]); 67.8% in assay [6] (setting [10]). For the same compound, in assay [2], the Her2 level was 90% (inactive). The differential viability (reversal) in assay [6] (H69AR cells + 2 uM doxorubicin) is -13.7% (inactive). Besides, the values for the inhibition in assay [7] and in assay [8] were -3.47% (inactive) and 5.74% (inactive), respectively.
Regarding `O=C(OCc1nnc(-c2ccccc2)o1)c1ccc(S(=O)(=O)NCc2ccco2)cc1`, the viability in assay [1] is 99.5%; in assay [3], 99.5% (inactive); in assay [4] it was 99.6% (inactive); in assay [5] it was 53.6% (inactive); in assay [6] (setting [9]), 60.3%; in assay [6] (setting [10]), 53.6%. Moreover, the Her2 level in assay [2] was 98% (inactive). Moreover, in assay [6] (H69AR cells + 2 uM doxorubicin), the differential viability (reversal) is -6.69% (inactive). For the same compound, the inhibition was -4.87% (inactive) in assay [7] and -6.36% (inactive) in assay [8].
Turning to `CN(C)S(=O)(=O)c1ccc(C(=O)N2CCC(c3nc4ccccc4o3)CC2)cc1`, the viability in assay [1] is 82%; in assay [3] it was 82% (inactive); in assay [4] it was 95.1% (inactive); in assay [5], 83% (inactive); in assay [6] (setting [9]), 74.1%; in assay [6] (setting [10]), 83%. The Her2 level in assay [2] was 83% (inactive). For the same compound, the differential viability (reversal) in assay [6] (H69AR cells + 2 uM doxorubicin) was 8.86% (inactive). Moreover, the values for the inhibition in assay [7] and in assay [8] were -4.67% (inactive) and -6.07% (inactive), respectively.
On to `CC(=O)c1cccc(NC(=O)N2CCCc3ccccc32)c1`, for which the viability in assay [1] was 105%; in assay [3], 105% (inactive); in assay [4] it was 95% (inactive); in assay [5], 93.6% (inactive); in assay [6] (setting [9]), 90.7%; in assay [6] (setting [10]) it was 93.6%. The Her2 level in assay [2] is 104% (inactive). For the same compound, the differential viability (reversal) in assay [6] (H69AR cells + 2 uM doxorubicin) is 2.88% (inactive). The inhibition in assay [7] is -3.73% (inactive); in assay [8], 3.93% (inactive).
On to `CCCOc1cccc(C2/C(=C(/O)c3ccccc3)C(=O)C(=O)N2CCN(C)C)c1` (stereo not given), for which the viability is 108% in assay [1]; 108% (inactive) in assay [3]; 99.5% (inactive) in assay [4]; 91.6% (inactive) in assay [5]; 89.1% in assay [6] (setting [9]); 91.6% in assay [6] (setting [10]). Moreover, the Her2 level in assay [2] was 93% (inactive). Moreover, the differential viability (reversal) in assay [6] (H69AR cells + 2 uM doxorubicin) was 2.56% (inactive). Also, the inhibition in assay [7] is -6.62% (inactive); in assay [8], 1.75% (inactive).
Take `FC(F)(F)c1cccc(N2CCN(c3nnnn3-c3ccccc3)CC2)c1`: the viability in assay [1] was 85%; in assay [3], 85% (inactive); in assay [4], 81% (inactive); in assay [5], 84.7% (inactive); in assay [6] (setting [9]), 84.4%; in assay [6] (setting [10]), 84.7%. The Her2 level in assay [2] is 88.5% (inactive). Further, the differential viability (reversal) in assay [6] (H69AR cells + 2 uM doxorubicin) was 0.31% (inactive). For the same compound, the values for the inhibition in assay [7] and in assay [8] were -5.84% (inactive) and -2.22% (inactive), respectively.
With `CCNc1nc(N2CCOCC2)nc(N(c2ccccc2)c2ccccc2)n1`, the viability in assay [1] is 80.5%; in assay [3] it was 80.5% (inactive); in assay [4], 62.2% (inactive); in assay [5], 84.2% (inactive); in assay [6] (setting [9]), 79.4%; in assay [6] (setting [10]), 84.2%. Further, the Her2 level in assay [2] is 97% (inactive). The differential viability (reversal) in assay [6] (H69AR cells + 2 uM doxorubicin) was 4.78% (inactive). For the same compound, the inhibition was -3.55% (inactive) in assay [7] and -10% (inactive) in assay [8].
